In test [1] the target is Protein kinase C eta type (Homo sapiens) (UniProt P24723). The test can be described thus: Inhibition of PRKCH at 1 uM.
The target in test [2] is Tyrosine-protein kinase SYK (Homo sapiens) (UniProt P43405). The test is described as follows: Inhibition of SYK at 1 uM.
The target in test [3] is Casein kinase I isoform epsilon (Homo sapiens) (UniProt P49674). The test can be described thus: Inhibition of CSNK1E at 1 uM. In outline: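 Single-concentration screen using Ambit Bioscience KINOMEscan technology across a panel of 250–400 kinases. Per-kinase inhibition from this screen was summarized as S(90), the fraction of kinases inhibited by more than 90%.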
Test [4] relates to Hepatocyte growth factor receptor (Homo sapiens), P08581 [M1250T]. The test is described as follows: Inhibition of MET M1250T mutant at 1 uM.
For test [5], the target named is T1, Serine/threonine-protein kinase TAO1 (Homo sapiens) (UniProt Q7L7X3).
T1 sequence (whole entry): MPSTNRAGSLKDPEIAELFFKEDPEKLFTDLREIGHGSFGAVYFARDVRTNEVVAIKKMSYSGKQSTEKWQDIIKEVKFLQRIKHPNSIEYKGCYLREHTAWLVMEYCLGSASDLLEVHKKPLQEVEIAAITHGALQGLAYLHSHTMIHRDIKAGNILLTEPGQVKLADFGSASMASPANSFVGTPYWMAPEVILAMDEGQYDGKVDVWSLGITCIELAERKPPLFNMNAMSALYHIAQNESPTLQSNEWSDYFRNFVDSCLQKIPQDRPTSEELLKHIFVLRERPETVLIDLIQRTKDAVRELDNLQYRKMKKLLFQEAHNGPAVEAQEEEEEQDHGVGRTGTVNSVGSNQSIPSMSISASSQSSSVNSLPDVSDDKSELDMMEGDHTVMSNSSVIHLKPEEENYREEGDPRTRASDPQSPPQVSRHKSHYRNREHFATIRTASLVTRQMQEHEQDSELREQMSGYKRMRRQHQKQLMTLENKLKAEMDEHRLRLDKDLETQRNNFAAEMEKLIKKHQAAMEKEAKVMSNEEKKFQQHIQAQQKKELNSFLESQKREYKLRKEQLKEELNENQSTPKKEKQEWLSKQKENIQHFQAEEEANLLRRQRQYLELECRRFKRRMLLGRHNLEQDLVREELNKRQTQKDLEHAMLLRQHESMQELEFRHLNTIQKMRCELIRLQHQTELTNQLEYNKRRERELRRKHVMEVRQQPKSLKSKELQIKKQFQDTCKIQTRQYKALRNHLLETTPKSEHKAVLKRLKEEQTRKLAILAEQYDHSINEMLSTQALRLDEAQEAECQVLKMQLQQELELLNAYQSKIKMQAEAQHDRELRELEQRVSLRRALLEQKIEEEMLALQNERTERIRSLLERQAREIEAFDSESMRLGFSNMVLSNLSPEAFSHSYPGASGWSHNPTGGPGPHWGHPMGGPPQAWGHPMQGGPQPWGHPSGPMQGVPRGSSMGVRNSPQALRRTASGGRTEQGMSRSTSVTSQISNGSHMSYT
The test can be described thus: Inhibition of TAOK1 at 1 uM.

Test [6] deals with T2, Serine/threonine-protein kinase TAO3 (Homo sapiens) (UniProt Q9H2K8).
T2 sequence (whole entry): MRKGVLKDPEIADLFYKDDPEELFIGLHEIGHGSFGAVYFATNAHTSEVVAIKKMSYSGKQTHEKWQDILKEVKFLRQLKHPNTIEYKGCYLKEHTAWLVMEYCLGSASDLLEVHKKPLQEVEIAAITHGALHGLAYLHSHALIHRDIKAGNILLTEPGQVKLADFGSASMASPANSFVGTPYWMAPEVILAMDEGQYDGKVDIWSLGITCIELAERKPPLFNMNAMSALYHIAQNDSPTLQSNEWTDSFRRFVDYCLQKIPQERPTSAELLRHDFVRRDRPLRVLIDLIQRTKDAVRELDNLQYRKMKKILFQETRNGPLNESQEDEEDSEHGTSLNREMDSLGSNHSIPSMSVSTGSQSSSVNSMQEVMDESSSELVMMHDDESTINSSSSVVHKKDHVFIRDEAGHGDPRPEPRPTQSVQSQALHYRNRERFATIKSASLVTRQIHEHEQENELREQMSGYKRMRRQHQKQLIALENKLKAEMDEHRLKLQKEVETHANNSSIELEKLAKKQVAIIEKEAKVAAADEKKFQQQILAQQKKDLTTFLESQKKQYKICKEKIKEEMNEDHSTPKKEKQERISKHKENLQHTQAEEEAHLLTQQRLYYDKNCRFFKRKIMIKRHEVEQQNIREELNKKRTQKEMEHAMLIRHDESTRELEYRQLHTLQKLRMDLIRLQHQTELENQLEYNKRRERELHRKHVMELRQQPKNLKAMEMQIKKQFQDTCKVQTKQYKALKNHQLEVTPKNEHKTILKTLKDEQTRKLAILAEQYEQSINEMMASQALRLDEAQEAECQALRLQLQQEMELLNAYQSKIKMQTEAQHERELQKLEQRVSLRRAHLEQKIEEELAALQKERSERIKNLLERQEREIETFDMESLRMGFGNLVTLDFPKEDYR
The test is described as follows: Inhibition of TAOK3 at 1 uM.

The target of test [7] is T3, Discoidin domain-containing receptor 2 (Homo sapiens) (UniProt Q16832).
T3 sequence (whole entry): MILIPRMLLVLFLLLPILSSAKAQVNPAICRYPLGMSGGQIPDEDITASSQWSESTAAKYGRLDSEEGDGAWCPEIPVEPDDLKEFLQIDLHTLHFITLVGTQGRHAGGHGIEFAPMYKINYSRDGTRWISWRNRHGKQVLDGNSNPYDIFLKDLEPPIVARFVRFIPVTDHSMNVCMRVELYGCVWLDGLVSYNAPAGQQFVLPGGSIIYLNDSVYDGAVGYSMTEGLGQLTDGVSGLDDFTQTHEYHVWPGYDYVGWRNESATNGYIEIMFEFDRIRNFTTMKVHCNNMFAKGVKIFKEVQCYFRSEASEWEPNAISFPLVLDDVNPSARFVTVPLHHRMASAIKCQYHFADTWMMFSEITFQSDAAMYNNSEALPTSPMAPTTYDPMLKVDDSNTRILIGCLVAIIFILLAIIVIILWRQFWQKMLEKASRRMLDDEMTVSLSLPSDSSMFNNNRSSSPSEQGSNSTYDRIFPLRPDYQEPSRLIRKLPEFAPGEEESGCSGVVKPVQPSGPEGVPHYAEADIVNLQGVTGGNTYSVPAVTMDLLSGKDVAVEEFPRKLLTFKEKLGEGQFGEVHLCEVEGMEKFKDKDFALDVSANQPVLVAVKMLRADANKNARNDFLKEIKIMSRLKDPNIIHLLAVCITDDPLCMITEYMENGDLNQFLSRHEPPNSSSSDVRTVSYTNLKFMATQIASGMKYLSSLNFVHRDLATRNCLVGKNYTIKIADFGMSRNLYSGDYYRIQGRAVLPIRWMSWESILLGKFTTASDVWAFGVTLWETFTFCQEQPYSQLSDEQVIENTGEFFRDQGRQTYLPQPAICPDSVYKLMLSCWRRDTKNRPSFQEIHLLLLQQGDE
The test is described as follows: Inhibition of DDR2 at 1 uM.

Some results are limits rather than exact numbers.

Chain of Protein kinase C eta type (Homo sapiens) (P24723 whole entry): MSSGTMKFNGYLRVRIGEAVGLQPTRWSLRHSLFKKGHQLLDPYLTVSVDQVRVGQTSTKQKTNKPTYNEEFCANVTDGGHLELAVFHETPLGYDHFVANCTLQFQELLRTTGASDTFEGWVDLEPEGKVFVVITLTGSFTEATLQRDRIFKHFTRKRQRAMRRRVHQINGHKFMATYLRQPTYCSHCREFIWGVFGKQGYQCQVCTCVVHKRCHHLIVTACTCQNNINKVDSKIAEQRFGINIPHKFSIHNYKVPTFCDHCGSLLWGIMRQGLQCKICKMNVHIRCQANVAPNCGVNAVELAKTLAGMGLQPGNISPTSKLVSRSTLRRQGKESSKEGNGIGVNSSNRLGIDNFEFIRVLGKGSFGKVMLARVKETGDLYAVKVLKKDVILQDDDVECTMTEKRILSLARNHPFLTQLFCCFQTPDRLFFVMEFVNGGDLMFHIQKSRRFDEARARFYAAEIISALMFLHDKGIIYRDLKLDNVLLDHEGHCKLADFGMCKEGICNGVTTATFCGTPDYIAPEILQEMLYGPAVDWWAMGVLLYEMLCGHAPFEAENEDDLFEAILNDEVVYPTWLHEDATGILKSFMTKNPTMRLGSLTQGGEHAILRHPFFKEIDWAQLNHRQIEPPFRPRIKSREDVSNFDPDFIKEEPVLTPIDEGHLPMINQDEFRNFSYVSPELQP
Chain of Casein kinase I isoform epsilon (Homo sapiens) (P49674 whole entry, looked up, canonical isoform): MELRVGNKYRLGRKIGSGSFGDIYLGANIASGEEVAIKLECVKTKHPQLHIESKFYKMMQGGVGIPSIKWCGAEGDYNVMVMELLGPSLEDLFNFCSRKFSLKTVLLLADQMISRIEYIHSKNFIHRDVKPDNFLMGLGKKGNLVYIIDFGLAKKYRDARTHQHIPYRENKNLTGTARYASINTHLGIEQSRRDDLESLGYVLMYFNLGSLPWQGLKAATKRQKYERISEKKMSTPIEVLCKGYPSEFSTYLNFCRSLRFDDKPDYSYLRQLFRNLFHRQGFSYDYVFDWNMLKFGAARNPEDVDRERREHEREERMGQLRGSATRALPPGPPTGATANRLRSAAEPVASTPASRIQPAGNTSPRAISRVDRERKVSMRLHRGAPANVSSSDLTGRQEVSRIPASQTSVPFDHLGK
Chain of Hepatocyte growth factor receptor (Homo sapiens), P08581 [M1250T] (P08581 whole entry M1250T): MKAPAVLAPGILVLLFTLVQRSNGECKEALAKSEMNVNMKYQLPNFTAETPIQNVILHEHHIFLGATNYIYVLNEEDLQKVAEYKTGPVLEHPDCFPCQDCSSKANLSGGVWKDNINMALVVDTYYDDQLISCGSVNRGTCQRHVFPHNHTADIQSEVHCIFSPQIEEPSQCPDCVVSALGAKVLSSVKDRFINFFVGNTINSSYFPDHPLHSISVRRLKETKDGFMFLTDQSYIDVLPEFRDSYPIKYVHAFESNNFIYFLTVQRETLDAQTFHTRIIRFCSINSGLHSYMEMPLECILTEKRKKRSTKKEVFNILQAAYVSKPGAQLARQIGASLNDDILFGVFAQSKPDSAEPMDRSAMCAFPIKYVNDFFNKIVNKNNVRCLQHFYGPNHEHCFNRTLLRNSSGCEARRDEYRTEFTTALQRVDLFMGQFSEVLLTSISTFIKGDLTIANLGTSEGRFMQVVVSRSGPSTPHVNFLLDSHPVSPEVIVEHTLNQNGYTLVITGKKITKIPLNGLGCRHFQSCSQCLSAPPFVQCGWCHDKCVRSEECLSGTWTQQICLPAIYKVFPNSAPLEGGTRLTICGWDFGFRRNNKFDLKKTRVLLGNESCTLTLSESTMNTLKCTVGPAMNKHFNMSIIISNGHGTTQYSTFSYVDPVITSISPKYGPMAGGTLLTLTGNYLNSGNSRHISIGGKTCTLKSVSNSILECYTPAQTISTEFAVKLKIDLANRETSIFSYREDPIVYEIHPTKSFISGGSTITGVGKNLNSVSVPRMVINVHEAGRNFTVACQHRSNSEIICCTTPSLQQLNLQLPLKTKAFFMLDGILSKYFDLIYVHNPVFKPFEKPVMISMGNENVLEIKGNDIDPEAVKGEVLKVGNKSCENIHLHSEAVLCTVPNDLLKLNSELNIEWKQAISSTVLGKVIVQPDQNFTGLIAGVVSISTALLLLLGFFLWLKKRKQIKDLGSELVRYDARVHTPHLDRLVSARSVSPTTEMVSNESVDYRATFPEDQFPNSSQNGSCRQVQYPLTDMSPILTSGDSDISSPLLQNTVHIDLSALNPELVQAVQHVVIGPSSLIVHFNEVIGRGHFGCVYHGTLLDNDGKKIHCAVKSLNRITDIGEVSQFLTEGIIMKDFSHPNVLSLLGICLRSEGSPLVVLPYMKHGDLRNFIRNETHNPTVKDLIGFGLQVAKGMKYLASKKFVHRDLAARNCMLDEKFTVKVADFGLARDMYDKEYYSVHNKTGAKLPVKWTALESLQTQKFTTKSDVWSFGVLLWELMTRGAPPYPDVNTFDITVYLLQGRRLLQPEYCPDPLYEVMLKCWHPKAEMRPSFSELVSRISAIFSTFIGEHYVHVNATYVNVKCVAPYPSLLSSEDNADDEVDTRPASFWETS

A word on the inhibition: it is the relative decrease from the control value, in per cent. A low value points to little suppression. Regarding `O=C(c1ccc(-c2cnc3c(c2)N(Cc2cc(Cl)ccc2C(F)(F)F)CCN3)cc1)N1CCCCC1`, the inhibition in test [1], in test [2] and in test [3] was under 50% in each case.

As to `CN1CCN(c2ccc(-c3cnc4c(c3)N(Cc3c(F)ccc(F)c3Cl)CCN4)cn2)CC1`, the inhibition in test [4] was 82%; in test [1], under 50%; in test [2], under 50%; in test [5], under 50%; in test [6] it was under 50%; in test [3], under 50%. The inhibition in test [7] was under 50%.

Take `COC1CCN(C(=O)c2ccc(-c3cnc4c(c3)N(Cc3cc(Cl)ccc3C(F)(F)F)CCN4)cc2)CC1`: the inhibition in test [1], in test [2], in test [3] and in test [7] was under 50% each time.

As to `O=C(O)c1ccc(-c2cnc3c(c2)N(Cc2cc(Cl)ccc2C(F)(F)F)CCN3)cc1`, the inhibition in test [1], in test [2] and in test [3] was under 50% each time.

Consider `FC(F)(F)c1ccc(Cl)cc1CN1CCNc2ncc(-c3ccnc(N4CCNCC4)c3)cc21`, for which the inhibition was 86% in test [4]; under 50% in test [1]; under 50% in test [2]; under 50% in test [5]; under 50% in test [6]; under 50% in test [3]. The inhibition in test [7] is under 50%.

As to `CN1CCN(c2ccc(-c3cnc4c(c3)N(Cc3cc(Cl)ccc3Cl)CCN4)cn2)CC1`, the inhibition in test [4], in test [1], in test [2], in test [5], in test [6] and in test [3] was under 50% throughout. The compound further registered an inhibition in test [7] of under 50%.

Consider `O=C(c1ccc(-c2cnc3c(c2)N(Cc2cc(Cl)ccc2C(F)(F)F)CCN3)cc1)N1CCC(N2CCCC2)CC1`, for which the inhibition in test [1], in test [2], in test [3] and in test [7] was under 50% throughout.

`CN1CCN(c2ccc(-c3cnc4c(c3)N(Cc3cc(Cl)ccc3C(F)(F)F)CCN4)cn2)CC1`: the inhibition in test [4], in test [1], in test [2], in test [5], in test [6] and in test [3] was under 50% in each case. Moreover, the inhibition in test [7] is under 50%.

Consider `CC(=O)N1CCN(c2cc(-c3cnc4c(c3)N(Cc3cc(Cl)ccc3C(F)(F)F)CCN4)ccn2)CC1`, for which the inhibition in test [4], in test [1], in test [2], in test [5], in test [6] and in test [3] was under 50% throughout. Besides, the inhibition in test [7] is under 50%.

For the compound `CN1CCN(c2ccc(-c3cnc4c(c3)N(Cc3cc(F)ccc3F)CCN4)cn2)CC1`, the inhibition in test [4], in test [1], in test [2], in test [5], in test [6] and in test [3] was under 50% throughout. The inhibition in test [7] was under 50%.
